Assay results published in ChEMBL document CHEMBL1240314, “Small-molecule inhibitor of p53 binding to mitochondria protects mice from gamma radiation” (2006).
Activity calls are given as the source filed them.

Assays:
[1] = target: Cellular tumor antigen p53 (Homo sapiens) (UniProt P04637); test: Binding affinity to p53 transfected in human […] cells assessed as reduction in p53 bound-Bcl-xL at 15 uM after 48 hrs; format: cell-based; details: HEK293
Outline: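 293T cells cotransfected with Flag-tagged wild-type Bcl-xL or Bcl-2 plus wild-type p53 plasmid; compound 15 mM (so in the source) applied 24 h after transfection; lysates (1 mg protein) immunoprecipitated with anti-Flag M2 gel, bound p53 detected with HRP-conjugated DO-1.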

[2] = target: Cellular tumor antigen p53 (Homo sapiens) (UniProt P04637); test: Inhibition of p53-dependent transactivation of p21 in gamma-stimulated human ConA cells; format: cell-based
Outline: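 ConA cells given 10 µM test agent and 10 Gy gamma irradiation. Protein extracts taken 6 h post-irradiation and p21 detected by immunoblotting.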

HeLa = test: Antiapoptotic activity against staurosporine-induced cell death in human HeLa cells assessed as cell survival at 10 uM after 24 hrs by methylene blue assay; format: functional, cell-based
WI-38 [3] = test: Antiapoptotic activity against TNF-alpha induced apoptosis in human WI38 cells assessed as cell survival at 0.1 uM to 10 uM after 24 hrs by methylene blue assay in presence of 0.5 ug/ml cycloheximidine; format: functional, cell-based
WI-38 [4] = test: Antiapoptotic activity against Fas-induced apoptosis in human WI38 cells assessed as cell survival at 0.1 uM to 10 uM after 24 hrs by methylene blue assay in presence of 1 ug/ml cycloheximidine; format: functional, cell-based
[5] = target: Cellular tumor antigen p53 (Homo sapiens) (UniProt P04637); test: Inhibition of p53-mediated apoptosis in human WI38 cells assessed as cell survival at 10 uM after 24 hrs by methylene blue assay; format: cell-based; details: WI-38
[6] = target: Cellular tumor antigen p53 (Mus musculus) (UniProt P02340); test: Inhibition of p53-mediated apoptosis in mouse fibroblast assessed as cell survival at 10 uM after 24 hrs by methylene blue assay
Target sequence in this assay (P02340 whole entry): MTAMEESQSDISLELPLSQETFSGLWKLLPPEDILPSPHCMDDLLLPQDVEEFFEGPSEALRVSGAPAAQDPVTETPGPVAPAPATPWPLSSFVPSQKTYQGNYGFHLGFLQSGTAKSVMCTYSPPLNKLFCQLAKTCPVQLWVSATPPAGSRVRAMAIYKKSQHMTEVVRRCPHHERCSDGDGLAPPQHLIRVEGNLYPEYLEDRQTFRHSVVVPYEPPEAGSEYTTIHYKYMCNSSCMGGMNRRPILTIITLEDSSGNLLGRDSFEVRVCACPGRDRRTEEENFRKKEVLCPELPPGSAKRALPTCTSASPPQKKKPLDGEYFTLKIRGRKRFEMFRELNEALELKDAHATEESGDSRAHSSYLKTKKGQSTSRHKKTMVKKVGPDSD

[7] = target: Cellular tumor antigen p53 (Homo sapiens) (UniProt P04637); test: Inhibition of p53-mediated apoptosis in human Saos-2 cells harboring p53 expressing lentiviral vector assessed as cell survival at 10 uM after 48 hrs by methylene blue assay; format: cell-based
Outline: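 Saos-2 cells infected with p53-expressing lentivirus; 10 µM test agent added 5 h after infection. Survival assessed 48 h after infection by methylene blue (0.5%) staining of attached cells and optical density read-out. Means ± s.d., n = 3.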

[8] = target: Cellular tumor antigen p53 (Homo sapiens) (UniProt P04637); test: Inhibition of p53-mediated transactivation of promoter bax in human H1299 cells at 10 uM after 48 hrs by luciferase reporter assay; format: cell-based
[9] = target: Cellular tumor antigen p53 (Homo sapiens) (UniProt P04637); test: Inhibition of p53-mediated transactivation of promoter hDM2 in human H1299 cells at 10 uM after 48 hrs by lacZ reporter assay; format: cell-based
[10] = target: Cellular tumor antigen p53 (Homo sapiens) (UniProt P04637); test: Inhibition of p53-dependent transcription of puma in UV-induced human MCF7 cells; format: cell-based
Outline: (§1)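 Northern analysis of MCF7 cells, p53 wild-type and shRNA p53-knockdown. Induction by UV 8.5 J m–2 or Dox […]. RNA isolated 18 h after treatment; 10 µg hybridised with 32P-labelled full-length cDNA probes for Bax, Noxa or Puma. 18S rRNA used as loading control.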

[11] = target: Cellular tumor antigen p53 (Homo sapiens) (UniProt P04637); test: Inhibition of p53-dependent transcription of puma in human MCF7 cells; format: cell-based; outline: as §1
[12] = target: Cellular tumor antigen p53 (Homo sapiens) (UniProt P04637); test: Inhibition of p53-dependent transcription of bax in UV-stimulated human […] cells; format: cell-based; outline: as §1
[13] = target: Cellular tumor antigen p53 (Homo sapiens) (UniProt P04637); test: Inhibition of p53-dependent transcription of bax in human MCF7 cells; format: cell-based; outline: as §1
[14] = target: Cellular tumor antigen p53 (Homo sapiens) (UniProt P04637); test: Inhibition of p53-dependent transcription of bax in doxorubicin-induced human U2OS cells; format: cell-based
Outline: (§2)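 Northern analysis of U2OS cells, p53 wild-type and shRNA p53-knockdown. Induction by UV 8.5 J m–2 or Dox […]. RNA isolated 18 h after treatment; 10 µg hybridised with 32P-labelled full-length cDNA probes for Bax, Noxa or Puma. 18S rRNA used as loading control.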

[15] = target: Cellular tumor antigen p53 (Homo sapiens) (UniProt P04637); test: Inhibition of p53-dependent transcription of noxa in doxorubicin-induced human U2OS cells; format: cell-based; outline: as §2
[16] = target: Cellular tumor antigen p53 (Homo sapiens) (UniProt P04637); test: Inhibition of p53-mediated transactivation of p21 in gamma-stimulated human SK-MEL-29 cells at 10 uM after 6 hrs
[17] = target: Cellular tumor antigen p53 (Mus musculus) (UniProt P02340); test: Inhibition of p53-dependent transcription of puma in gamma-stimulated mouse thymocyte
Target sequence in this assay (P02340 whole entry): as above

Homo sapiens [18] = species: Homo sapiens; test: Induction of p21 mRNA expression in human SK-MEL-29 cells; format: functional, cell-based
Outline: (§3)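 Wild-type and p53-deficient cell pairs stimulated with 5-FU ([…] as printed) or gamma irradiation (10 or 15 Gy); p21 mRNA quantified by real-time PCR; means ± s.d., n = 3.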

Homo sapiens [19] = species: Homo sapiens; test: Induction of p21 mRNA expression in gamma-stimulated human SK-MEL-29 cells; format: functional; outline: as §3
BJ = test: Induction of p21 mRNA expression in 5-fluorouracil-stimulated human BJ cells; format: functional, cell-based; outline: as §3
[20] = target: Cellular tumor antigen p53 (Homo sapiens) (UniProt P04637); test: Inhibition of p53 in gamma-stimulated human ConA cells assessed as effect on cell cycle distribution at 10 uM after 24 hrs; format: cell-based
Outline: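 ConA cells given 10 µM test agent, with or without 10 Gy gamma irradiation. Cell-cycle distribution measured 24 h later.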

U2OS [21] = test: Induction of Puma gene expression in human U2OS cells; format: functional, cell-based
Outline: (§4)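 Northern blot: 10 mg RNA (so in the source) isolated 18 h after UV (8.5 J m–2) or doxorubicin (125 mg ml–1 as printed) from MCF7 or U2OS cells and p53-knockdown (lentiviral shRNA) counterparts; hybridized with 32P-labeled full-length cDNA probes for Bax, Noxa, Puma; 18S rRNA loading control.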

U2OS [22] = test: Induction of Noxa gene expression in doxorubicin-induced human U2OS cells; format: functional, cell-based; outline: as §4
U2OS [23] = test: Induction of Bax gene expression in doxorubicin-induced human U2OS cells; format: functional, cell-based; outline: as §4
Mus musculus = test: Protection against 8 Gy gamma radiation-induced death in mouse assessed as increase in survival at 40 mg/kg, ip; format: functional; details: route intraperitoneal
Outline: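 Male C57Bl/6J mice, 8–10 weeks old, given a single 40 mg kg–1 intraperitoneal dose 30 min before total-body gamma irradiation (137Cs, 4 Gy min–1) at 8 or 9 Gy. Survival followed. Ten mice per subgroup; three independent repeats.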

[24] = target: Cellular tumor antigen p53 (Homo sapiens) (UniProt P04637); test: Binding affinity to p53 transfected in human Saos-2 cells harboring pLV-53 assessed as reduction of p53 protein in mitochondria at 10 uM after 48 hrs
Outline: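 Saos-2 cells infected with p53-expressing lentivirus; compound ([…] as printed) added 5 h after infection; mitochondrial and cytosolic fractions western blotted for p53 at 48 h post-infection, with mt-Hsp75 and β-actin as fraction loading controls.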

[25] = target: Cellular tumor antigen p53 (Mus musculus) (UniProt P02340); test: Binding affinity to p53 in gamma irradiated mouse thymocyte assessed as cytosolic p53 concentration at 10 uM after 2 hrs
Target sequence in this assay (P02340 whole entry): as above

Thymocyte [26] = test: Induction of p21 mRNA expression in mouse thymocytes
Thymocyte [27] = test: Induction of p21 mRNA expression in gamma-stimulated mouse thymocytes
[28] = target: Cellular tumor antigen p53 (Mus musculus) (UniProt P02340); test: Inhibition of p53-mediated transactivation of p21 in gamma-stimulated mouse ConA cells at 10 uM after 6 hrs
Target sequence in this assay (P02340 whole entry, looked up): as the sequence (P02340 whole entry) above

Chain of Cellular tumor antigen p53 (Homo sapiens) (P04637 whole entry, looked up): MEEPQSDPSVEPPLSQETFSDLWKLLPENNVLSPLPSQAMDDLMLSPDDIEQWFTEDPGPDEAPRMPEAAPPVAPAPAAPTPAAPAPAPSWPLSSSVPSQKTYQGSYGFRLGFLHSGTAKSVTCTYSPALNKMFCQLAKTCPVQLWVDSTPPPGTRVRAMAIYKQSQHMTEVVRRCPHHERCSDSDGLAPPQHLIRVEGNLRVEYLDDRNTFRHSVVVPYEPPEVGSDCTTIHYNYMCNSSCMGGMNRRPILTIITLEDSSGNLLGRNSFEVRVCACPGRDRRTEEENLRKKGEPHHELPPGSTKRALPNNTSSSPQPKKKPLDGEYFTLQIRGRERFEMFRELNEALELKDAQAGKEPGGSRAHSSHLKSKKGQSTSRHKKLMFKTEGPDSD

NS(=O)(=O)C#Cc1ccccc1
inactive: inhibition [2] | Activity (HeLa) | Activity (WI-38 [3]) | Activity (WI-38 [4]) | inhibition [8] | inhibition [9] | inhibition [10] | inhibition [11] | inhibition [12] | inhibition [13] | inhibition [14] | inhibition [15] | inhibition [16] | inhibition [17] | Activity (Homo sapiens [18]) | Activity (Homo sapiens [19]) | Activity (BJ) | inhibition [20] | Activity (U2OS [21]) | Activity (U2OS [22]) | Activity (U2OS [23]) | Activity [25] | Activity (Thymocyte [26]) | Activity (Thymocyte [27]) | inhibition [28]
active: Activity [1] | inhibition [5] | inhibition [6] | inhibition [7] | Activity [24]
70%: Activity (Mus musculus)
